S100A4 MyoIIA: inhibitors of human S100A4 binding to myosin IIA peptide; P26447; S100A4/TAMRA-MyoIIA peptide fluorescence polarization; inhibition, % at 10.7 µM; 0.14% of 360,000 active; AID 652163;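 active = mean inhibition of at least 70% across replicates, with every replicate also reaching that level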
Target sequence (P26447 whole entry, looked up): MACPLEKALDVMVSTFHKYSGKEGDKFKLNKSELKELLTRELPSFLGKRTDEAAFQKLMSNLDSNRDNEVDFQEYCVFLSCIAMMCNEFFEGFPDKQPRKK
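Material: human S100A4 monomer with TAMRA-labelled myosin IIA peptide; buffer or medium: HEPES pH 7.2 with CaCl2, KCl, NaCl, DTT, Triton; compound dosing: one concentration per compound; schedule: 5 min incubation before reading; benchmarks: neutral control DMSO, positive control TFP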
Ecoli rRNA inh: inhibitors of bacterial rRNA selective over humanized ribosomes. E. coli WT GFP vs humanized-ribosome RFP mutants, fluorescence, 24 h; hits give low values; DMSO median 0, no signal -100. GFP signal change (wild-type ribosome), % (test concentration not listed). 1.6% of 350,000 active. AID 720706;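 active = significant combined selectivity score with lowered wild-type GFP, culture density cut under 30%, mutant RFP and density less affected; inactive = any of these conditions unmet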
CASP6 VEID inh: blocks human caspase-6 cleavage activity; P55212; purified caspase-6, Z-VEID-R110 cleavage fluorescence; inhibition, % at 12.5 µM; 0.53% of 350,000 active; AID 686996;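 active = mean inhibition across replicates at least about 35%, with every replicate also reaching that limit, limit read from the data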;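 also: 0% = median of neutral control wells and 100% = no fluorescence left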
Target sequence (P55212 24-179 limits assumed): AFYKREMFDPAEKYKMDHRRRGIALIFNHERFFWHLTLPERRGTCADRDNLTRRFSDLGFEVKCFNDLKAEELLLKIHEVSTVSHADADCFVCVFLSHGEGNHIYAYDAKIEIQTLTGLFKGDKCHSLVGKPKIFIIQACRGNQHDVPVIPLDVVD
Target sequence (P55212 194-293 limits assumed): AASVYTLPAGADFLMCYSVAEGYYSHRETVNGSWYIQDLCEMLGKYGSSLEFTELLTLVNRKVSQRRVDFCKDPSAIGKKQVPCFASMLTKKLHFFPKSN
ARNT TACC3 PPI: ARNT/TACC3 interaction disruption; Q9Y6A5; AlphaScreen His-ARNT PAS-B/GST-TACC3 binding, luminescence; TACC3 fragment carries E629A point mutation; inhibition, % at 9.99 µM; AID 623870; 0.66% of 390,000 active;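 active = mean inhibition of replicates at least 50% and at least half of replicates each reaching 50%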;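 also: 0% = complete ARNT plus TACC3 wells and 100% = ARNT alone without TACC3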
ERAP1 HTS inh: blocks human ERAP1 aminopeptidase activity; inhibition, % at 10.7 µM; recombinant ERAP1, Leu-AMC fluorescence, 60 min; AID 652197; 0.15% of 340,000 active;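 active = mean replicate inhibition of at least 30%, or all replicates individually reaching that 30% level; inactive = mean below 30% and not every replicate reaching it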;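 also: 0% = neutral control wells and 100% = L-leucinethiol positive control wells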
PGC1a acetyl inh: modulators of PGC1a acetylation. U2OS PGC1a acetylation, AlphaScreen anti-acetyl-lysine; with virally co-expressed GCN5 acetyltransferase. inhibition, % at 15.6 µM. 0.17% of 350,000 active. AID 651687;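 active = every replicate shows inhibition of at least 40%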;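 also: 0% = neutral control wells and 100% = positive control wells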
Starred values were filed as active, the others as inactive; . = no result shown; + = active, no number. This is a sample that favours compounds with a hit; in the whole collection about 2.4% have one here.

SMILES	S100A4 MyoIIA	Ecoli rRNA inh	CASP6 VEID inh	ARNT TACC3 PPI	ERAP1 HTS inh	PGC1a acetyl inh
CC1(C)Cc2ccccc2-c2nc(NCCCO)[nH]c(=O)c21	-6	-43*	-3	-1	-3	-15
CCCC(=O)Nc1ccc2c(c1)OC[C@@H](C)N(Cc1ccc(-c3ccccn3)cc1)C[C@H](C)[C@H](OC)CN(C)C2=O	109*	-4	-3	5	-2	.
O=C(CN1C(=O)CCC1=O)Nc1nc(-c2ccc3ccccc3c2)cs1	0	-13	0	-3	1	0
O=C(Nc1nnc(-c2ccco2)o1)c1ccc(S(=O)(=O)N2CCCCC2)cc1	-2	-36	5	.	-2	.
O=C(c1ccc(Cl)cc1)N1CCN(c2ccnc3cc(Cl)ccc23)CC1	0	-29*	.	3	-3	-9
Cc1cc(=O)[nH]c(NN=Cc2cc(Br)ccc2O)n1	-7	-3	.	64*	-1	50*
O=C(CNC(c1ccccc1)c1ccccc1)Nc1ccccc1Br	0	-33*	1	-18	-3	-15
O=C(O)c1cc([N+](=O)[O-])ccc1NCCCc1ccccc1	-4	-57	6	-2	2	-3
COc1ccc(S(=O)(=O)N[C@@H]2CC[C@H](CCNC(=O)Cc3ccccn3)O[C@@H]2CO)cc1	-13	1	2	0	-1	12
C=CCNC(=S)N1CCC(C(=O)c2ccc(Cl)cc2)CC1	-8	-3	64*	-3	1	-19
Cc1[nH]c2ccccc2c1/C=N/Nc1ccccc1[N+](=O)[O-]	9	-20*	11	0	-4	-3
CN1C(=O)c2cc(NC(=O)c3cccc(F)c3)ccc2OC[C@@H]2O[C@H](CC(=O)NCc3ccccc3)CC[C@@H]21	.	-4	.	3	.	-6
COc1ccc(S(=O)(=O)N(C)C[C@@H]2Oc3ccc(NC(=O)NC4CCCCC4)cc3C(=O)N([C@@H](C)CO)C[C@@H]2C)cc1	-7	-5	2	-1	3	-5
CC(C)(C)S(=O)(=O)c1cnc(-c2ccccn2)nc1N	1	18	0	59*	2	.
O=C(C[C@@H]1C[C@H]2c3cc(NS(=O)(=O)c4ccc(F)cc4)ccc3O[C@H]2[C@H](CO)O1)NCc1cccc(F)c1	2	-11	2	5	3	1
COc1ccc(N(C(=O)c2snc(C(N)=O)c2N)C(C(=O)NC2CCCC2)c2cccs2)cc1OC (stereo not drawn)	3	0	-1	-1	-3	.
CC[n+]1ccccc1/C=C1\Sc2ccc(C)cc2N1C	-10	20	.	-1	74*	.
O=C1/C(=C/c2cccs2)SC(=S)N1CC(=O)N1CCCCC1CCO (stereo not drawn)	-8	-25*	3	1	0	.
Cc1n[nH]c(=S)n(NC(=O)/C=C/C(=O)Nn2c(=S)[nH]nc(C)c2=O)c1=O	14	-3	17	66*	.	.
O=C(N[C@H]1CC[C@@H](CC(=O)N2CCc3ccccc3C2)O[C@H]1CO)C1CCC1	-1	4	8	-31	0	-16
COC(=O)c1sc(C(F)(F)F)c(-c2ccccc2)c1S(=O)(=O)N1CCCC1	-3	-26*	7	2	-1	-5
COc1cc2[nH]c(Cl)c([N+](=O)[O-])c2cc1OC	-4	17	49*	26	6	-6
CCn1c(CNC(=O)COc2ccc(C(C)C)cc2)nnc1SCC(=O)Nc1ccccc1F	9	-30	53*	1	-1	-2
CCCCCCNC(=O)O[C@@]12CN(S(=O)(=O)c3ccc(C)cc3)C[C@]1(O)Cn1c(=O)n(CCCCCC)c(=O)n1C2	0	-7	-4	.	0	69*
CCSC1=NC(C)(C)C=C(/C=C/c2ccc(Cl)cc2Cl)N1	.	.	.	45*	.	-5
SMILES	S100A4 MyoIIA	Ecoli rRNA inh	CASP6 VEID inh	ARNT TACC3 PPI	ERAP1 HTS inh	PGC1a acetyl inh
O=C(N/N=C/c1ccccc1)C(=O)N/N=C/c1ccccc1	0	16	-1	-1	-7	.
Cc1cccc(OCC(=O)NNC(=O)c2ccc3nc[nH]c3c2)c1	-11	2	41*	3	3	11
OC[C@@H]1CN(Cc2ccccc2)C[C@H](n2cnc3c(NCc4ccco4)ncnc32)O1	-15	2	0	.	1	101*
CCNC(=S)N1CCCCC1CO (stereo not drawn)	-2	21	47*	-2	4	8
S=C(Nc1ccc2nc(-c3ccccn3)c(-c3ccccn3)nc2c1)N1CCCCC1	.	.	.	70*	.	-1
CO[C@H]1CN(C)C(=O)c2cc(NC(C)=O)ccc2OC[C@H](C)N(Cc2cc(F)ccc2F)C[C@H]1C	4	-5	3	-1	-2	2
O=C(O)c1ccccc1NS(=O)(=O)c1ccc(N/N=C/c2cccc(O)c2O)c([N+](=O)[O-])c1	-8	.	60*	-7	-1	9
COc1ccc2c3c(n(C)c2c1)[C@H](CO)N(Cc1ccccc1)CC31CCN(S(=O)(=O)c2ccc(C)cc2)CC1	-5	-55	1	.	-2	-6
CC(=O)Oc1cc2oc(=O)cc(C)c2cc1Cl	0	-26*	1	-9	-342	.
C[C@@H]1CCCCO[C@H](CN(C)Cc2ccncc2)[C@@H](C)CN([C@@H](C)CO)C(=O)c2cc(NC(=O)Nc3ccc(F)cc3)ccc2O1	.	0	.	1	.	38
CCS(=O)(=O)c1ncc(Cl)c(C(=O)Nc2ccc(S(=O)(=O)N(C)c3ccccc3)cc2)n1	21	-36*	-1	6	3	.
C/C(=N/OC(=O)c1ccc(C)cc1)c1cccs1	.	.	.	-1	.	2
N/C(=N\OS(=O)(=O)c1ccc2ccccc2c1)c1ccccn1	4	0	-2	59*	-5	.
CO[C@@H]1CN(C)C(=O)c2ccc(NS(C)(=O)=O)cc2OC[C@H](C)N(Cc2ccccc2)C[C@@H]1C	.	2	.	.	.	.
OC[C@@H]1CN(Cc2ccc(-c3ccccc3)cc2)C[C@H](n2cnc3c(NCc4ccco4)ncnc32)O1	-16	-2	1	.	0	24
O=C(C[C@H]1CC[C@H](NC(=O)CCN2CCCCC2)[C@@H](CO)O1)NCc1ccc(Cl)c(Cl)c1	-3	-3	-6	-4	-5	2
CCOc1ccc(-c2onc(C(F)(F)F)c2-c2cscn2)c(O)c1	11	-43*	1	-7	-2	2
O=C1NC[C@H](CCCCN2C[C@H](Cc3ccc(O)cc3)N(CCc3ccccc3)C(=O)C2=O)N(CC2CCCCC2)C1=O	0	-27*	9	.	.	.
O=C(Nc1ccc(S(=O)(=O)N2CCCCCC2)cc1)c1[nH]ncc1[N+](=O)[O-]	3	-40*	1	-11	-5	.
COCC(=O)Nc1ccc2c(c1)C(=O)N(C)C[C@H](OC)[C@H](C)CN(C(=O)c1ccccn1)[C@@H](C)CO2	7	5	3	-4	2	0
O=C(C[C@@H]1CC[C@@H](NC(=O)c2cccc(F)c2)[C@@H](CO)O1)Nc1nccs1	4	-4	0	26	-1	9

Screening data: PubChem, Broad Institute
